In ChEMBL document CHEMBL1146277, “The discovery of 6-[2-(5-chloro-2-{[(2,4-difluorophenyl)methyl]oxy}phenyl)-1-cyclopenten-1-yl]-2-pyridinecarboxylic acid, GW848687X, a potent and selective prostaglandin EP1 receptor antagonist for the treatment of inflammatory pain” (Bioorg Med Chem Lett, 2007):
Activity calls are given as the source filed them. No cut-off for these calls is given here.

How the values were obtained:
[1] = target: T1, Prostaglandin E2 receptor EP1 subtype (Homo sapiens, UniProt P34995); experiment: Inhibition of human EP1 receptor
T1 sequence (P34995 whole entry): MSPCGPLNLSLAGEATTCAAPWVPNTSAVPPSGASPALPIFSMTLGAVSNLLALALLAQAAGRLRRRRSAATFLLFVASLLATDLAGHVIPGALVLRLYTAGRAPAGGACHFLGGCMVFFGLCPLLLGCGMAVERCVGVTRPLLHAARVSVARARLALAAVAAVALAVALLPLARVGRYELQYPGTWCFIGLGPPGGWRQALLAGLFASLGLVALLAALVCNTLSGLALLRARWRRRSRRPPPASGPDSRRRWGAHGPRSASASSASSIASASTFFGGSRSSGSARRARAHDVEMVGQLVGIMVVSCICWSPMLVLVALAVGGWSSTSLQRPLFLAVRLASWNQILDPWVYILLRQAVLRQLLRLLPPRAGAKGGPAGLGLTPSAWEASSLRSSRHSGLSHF

[2] = target: T2, Prostaglandin E2 receptor EP3 subtype (Homo sapiens, UniProt P43115); experiment: Inhibition of human EP3 receptor
T2 sequence (P43115 whole entry): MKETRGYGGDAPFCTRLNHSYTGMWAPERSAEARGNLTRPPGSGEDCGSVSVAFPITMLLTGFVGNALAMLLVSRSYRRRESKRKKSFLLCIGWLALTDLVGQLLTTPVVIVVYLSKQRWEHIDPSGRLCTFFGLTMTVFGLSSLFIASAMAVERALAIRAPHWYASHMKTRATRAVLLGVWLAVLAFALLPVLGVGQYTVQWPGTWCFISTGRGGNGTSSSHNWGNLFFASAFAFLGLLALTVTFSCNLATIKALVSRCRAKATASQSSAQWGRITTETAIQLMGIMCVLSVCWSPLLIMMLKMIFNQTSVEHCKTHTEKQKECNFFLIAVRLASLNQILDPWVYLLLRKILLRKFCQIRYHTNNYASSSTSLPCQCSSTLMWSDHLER

[3] = Lipophilicity, log D of the compound; format: physicochemical; settings: octanol/water
[4] = Blood clearance in rat at 1 mg/kg, iv; format: ADME, organism-based; design: dose 1 mg/kg, route intravenous; settings: whole blood
[5] = Volume of distribution in rat at 1 mg/kg, iv; format: ADME, organism-based; design: dose 1 mg/kg, route intravenous; settings: in vivo, read-out: Vdss
[6] = Half life in rat at 1 mg/kg, iv; format: ADME, organism-based; design: dose 1 mg/kg, route intravenous; settings: in vivo
[7] = Intrinsic clearance in rat liver microsomes; format: ADME, Microsome
How it was run: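 Rate of metabolism measured as intrinsic clearance (ml/min/g) in a rat microsomal assay.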

Cytochrome P450 2C9 = Cytochrome P450 2C9 (Homo sapiens, UniProt P11712); experiment: Inhibition of human CYP2C9; format: ADME
How it was run: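 Inhibition measured in a human recombinant CYP2C9 isozyme assay; IC₅₀ reported in µM.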

[8] = Blood clearance in rat; format: ADME, organism-based; settings: whole blood
[9] = Half life in rat; format: ADME, organism-based; settings: in vivo
Rattus norvegicus [10] = experiment: Reversal of hypersensitivity in po dosed FCA rat model of acute inflammatory pain; format: functional
How it was run: (§1)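 Freund's complete adjuvant injected into one hind paw; 24 h later, with hypersensitivity established, rats received a single oral dose of test compound in 1% methylcellulose. Hypersensitivity was read by weight bearing as percent inhibition (reversal) for each dose. Tested either as a single 5 mg/kg po dose or as a 3-point dose response, with ED₅₀ calculated as the dose giving 50% reversal.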

[11] = target: T1, Prostaglandin E2 receptor EP1 subtype; experiment: Antagonist activity at human EP1 receptor; format: functional; settings: read-out: pA2 (converted)
[12] = Oral bioavailability in rat; format: ADME, organism-based; settings: in vivo
[13] = Oral bioavailability in dog; format: ADME, organism-based, Canis lupus familiaris; settings: in vivo
[14] = Half life in dog; format: ADME, organism-based, Canis lupus familiaris; settings: in vivo
Rattus norvegicus [15] = experiment: Reversal of antihyperalgesic effect in chronic rat model of joint pain at 30 mg/kg bid for 5 days
Rattus norvegicus [16] = experiment: Reversal of hypersensitivity in FCA rat model of acute inflammatory pain at 5 mg/kg, po; format: functional; how it was run: as §1

Cytochrome P450 2C9, sequence (P11712 whole entry): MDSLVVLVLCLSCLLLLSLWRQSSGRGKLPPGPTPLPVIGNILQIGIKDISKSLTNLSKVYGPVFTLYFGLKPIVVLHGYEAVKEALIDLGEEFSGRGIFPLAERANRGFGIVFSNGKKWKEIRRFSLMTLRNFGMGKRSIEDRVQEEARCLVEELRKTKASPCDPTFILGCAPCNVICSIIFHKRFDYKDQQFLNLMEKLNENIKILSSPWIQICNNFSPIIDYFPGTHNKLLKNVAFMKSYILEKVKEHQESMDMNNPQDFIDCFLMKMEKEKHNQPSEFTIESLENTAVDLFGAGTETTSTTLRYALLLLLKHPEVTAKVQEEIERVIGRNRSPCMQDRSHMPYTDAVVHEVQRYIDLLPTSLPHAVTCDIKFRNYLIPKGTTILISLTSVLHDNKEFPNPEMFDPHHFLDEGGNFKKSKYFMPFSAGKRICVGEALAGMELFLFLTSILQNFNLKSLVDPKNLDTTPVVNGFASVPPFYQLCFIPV

SMILES | IC50 [1] | IC50 [2] | further results
O=C(O)c1cccc(C2=C(c3ccccc3OCc3ccc(Cl)c(Cl)c3)CCC2)c1 | 398 nM | > 3160 nM | 
O=C(O)c1cc(C2=C(c3cc(Cl)ccc3OCc3ccccc3)CCC2)ncn1 | 200 nM |  | logD [3]: 1.2
CSc1ccc(OCc2ccc(F)cc2)c(C2=C(c3cccc(C(=O)O)c3)CCC2)c1 | 31.6 nM | > 3160 nM | 
O=C(O)c1cccc(C2=C(c3ccccc3OCc3ccc(Cl)cc3F)CCC2)c1 | 50.1 nM | > 3160 nM | 
O=C(O)c1cc(C2=C(c3cc(Cl)ccc3OCc3ccccc3)CCC2)cnn1 | 39.8 nM |  | 
COc1ccc(COc2ccccc2C2=C(c3cccc(C(=O)O)c3)CCC2)cc1 | 100 nM | > 3160 nM | 
N#Cc1ccc(OCc2ccccc2)c(C2=C(c3cccc(C(=O)O)c3)CCC2)c1 | 100 nM | > 3160 nM | 
O=C(O)c1cccc(C2=C(c3ccccc3OCc3ccc(F)cc3F)CCC2)c1 | 25.1 nM | > 3160 nM | 
O=C(O)c1ccnc(C2=C(c3cc(Cl)ccc3OCc3ccccc3)CCC2)n1 | 158 nM |  | logD [3]: 0.8
COc1ccc(COc2ccc(Br)cc2C2=C(c3cccc(C(=O)O)c3)CCC2)cc1 | 39.8 nM | > 3160 nM | 
O=C(O)c1cccc(C2=C(c3cc(Br)ccc3OCc3ccc(F)cc3)CCC2)c1 | 20 nM | > 3160 nM | clearance [4]: 46 mL/min/kg; Vd [5]: 0.7 L/kg; half-life [6]: 0.2 h
CSc1ccc(OCc2ccccc2)c(C2=C(c3cccc(C(=O)O)c3)CCC2)c1 | 63.1 nM | > 3160 nM | 
O=C(O)c1cccc(C2=C(c3cc(Br)ccc3OCc3ccc(Cl)c(Cl)c3)CCC2)c1 | 100 nM | > 3160 nM | 
CS(=O)(=O)c1ccc(OCc2ccccc2)c(C2=C(c3cccc(C(=O)O)c3)CCC2)c1 | 79.4 nM | > 3160 nM | 
O=C(O)c1cc(C2=C(c3cc(C(F)(F)F)ccc3OCc3ccccc3)CCC2)ccn1 | 39.8 nM |  | 
N#Cc1ccc(OCc2ccc(Cl)cc2)c(C2=C(c3cccc(C(=O)O)c3)CCC2)c1 | 200 nM | > 3160 nM | 
CS(=O)(=O)c1ccc(OCc2ccc(F)cc2)c(C2=C(c3cccc(C(=O)O)c3)CCC2)c1 | 79.4 nM | > 3160 nM | 
N#Cc1ccc(OCc2ccc(F)cc2)c(C2=C(c3cccc(C(=O)O)c3)CCC2)c1 | 398 nM | > 3160 nM | 
N#Cc1ccc(OCc2ccc(F)cc2F)c(C2=C(c3cccc(C(=O)O)c3)CCC2)c1 | 39.8 nM | > 3160 nM | 

These reach a lower IC50 [1]. Values come first.

IC50 [1] | IC50 [2] | SMILES | further results
5.01 nM | > 3160 nM | O=C(O)c1cccc(C2=C(c3cc(Br)ccc3OCc3ccc(F)cc3F)CCC2)c1 | clearance [4]: 35 mL/min/kg; Vd [5]: 0.6 L/kg; half-life [6]: 0.2 h
5.01 nM | > 3160 nM | O=C(O)c1cccc(C2=C(c3cc(Cl)ccc3OCc3ccccc3)CCC2)c1 | 
2.51 nM |  | O=C(O)c1cccc(C2=C(c3cc(Cl)ccc3OCc3ccc(F)cc3F)CCC2)n1 | CLint scaled [7]: 2.9 mL/min/g; IC50 (Cytochrome P450 2C9): 14000 nM; logD [3]: 2.6; clearance [8]: 7 mL/min/kg; half-life [9]: 2.2 h; ED50 (Rattus norvegicus [10]): 1.3 mg/kg; Kb [11]: 0.794 nM; bioavailability [12]: 54%; bioavailability [13]: 53%; half-life [14]: 2 h; Activity (Rattus norvegicus [15]): Active
12.6 nM | > 3160 nM | O=C(O)c1cccc(C2=C(c3cc(Br)ccc3OCc3ccccc3)CCC2)c1 | clearance [4]: 52 mL/min/kg; Vd [5]: 1 L/kg; half-life [6]: 0.3 h
15.8 nM | > 3160 nM | CSc1ccc(OCc2ccc(F)cc2F)c(C2=C(c3cccc(C(=O)O)c3)CCC2)c1 | 
6.31 nM |  | O=C(O)c1cnnc(C2=C(c3cc(Cl)ccc3OCc3ccc(F)cc3F)CCC2)c1 | CLint scaled [7]: 14 mL/min/g; IC50 (Cytochrome P450 2C9): 5400 nM; logD [3]: 1.2
15.8 nM | > 3160 nM | CS(=O)(=O)c1ccc(OCc2ccc(F)cc2F)c(C2=C(c3cccc(C(=O)O)c3)CCC2)c1 | 
3.16 nM |  | O=C(O)c1ccnc(C2=C(c3cc(Br)ccc3OCc3ccc(F)cc3)CCC2)c1 | CLint scaled [7]: 20 mL/min/g; IC50 (Cytochrome P450 2C9): 5000 nM; logD [3]: 2.7
1.58 nM |  | Cc1ncc(C2=C(c3cc(Cl)ccc3OCc3ccc(F)cc3)CCC2)cc1C(=O)O | CLint scaled [7]: 3.8 mL/min/g; IC50 (Cytochrome P450 2C9): 9000 nM; logD [3]: 2.7; Activity (Rattus norvegicus [16]): <30%
12.6 nM | > 3160 nM | O=C(O)c1cccc(C2=C(c3cc(Br)ccc3OCc3ccc(Cl)cc3)CCC2)c1 | clearance [4]: 33 mL/min/kg; Vd [5]: 0.4 L/kg
6.31 nM | > 3160 nM | O=C(O)c1cccc(C2=C(c3ccccc3OCc3ccccc3)CCC2)c1 | 
2.51 nM | > 3160 nM | O=C(O)c1cccc(C2=C(c3cc(Br)ccc3OCc3ccc(Cl)cc3F)CCC2)c1 | 
10 nM |  | O=C(O)c1cncc(C2=C(c3cc(C(F)(F)F)ccc3OCc3ccccc3)CCC2)c1 | CLint scaled [7]: 2.2 mL/min/g; IC50 (Cytochrome P450 2C9): 14000 nM; logD [3]: 2.7; clearance [8]: 22 mL/min/kg; half-life [9]: 4.1 h; ED50 (Rattus norvegicus [10]): 1.3 mg/kg
2 nM |  | O=C(O)c1cncc(C2=C(c3cc(Cl)ccc3OCc3ccc(F)cc3F)CCC2)n1 | CLint scaled [7]: 2.6 mL/min/g; IC50 (Cytochrome P450 2C9): 12000 nM; logD [3]: 1.6; Activity (Rattus norvegicus [16]): 52%
